Assay results from ChEMBL document CHEMBL3856258, “Phosphonate-based irreversible inhibitors of human γ-glutamyl transpeptidase (GGT). GGsTop is a non-toxic and highly selective inhibitor with critical electrostatic interaction with an active-site residue Lys562 for enhanced inhibitory activity” (Bioorg Med Chem, 2016).

Assays:
Salmonella typhimurium [1] = test: Genotoxicity in Salmonella typhimurium TA100 assessed as number of revertant colonies per plate at 20.6 ug/plate after 20 mins in absence of S9 fraction by Ames test (reference value: 123); assay type: toxicity, organism-based; conditions: salmonella enterica subsp. enterica serovar typhimurium
Salmonella typhimurium [2] = test: Genotoxicity in Salmonella typhimurium TA100 assessed as number of revertant colonies per plate at 556 ug/plate after 20 mins in absence of S9 fraction by Ames test (reference value: 123); assay type: toxicity, organism-based; conditions: salmonella enterica subsp. enterica serovar typhimurium
Salmonella typhimurium [3] = test: Genotoxicity in Salmonella typhimurium TA100 assessed as number of revertant colonies per plate at 5000 ug/plate after 20 mins in absence of S9 fraction by Ames test (reference value: 123); assay type: toxicity, organism-based; conditions: salmonella enterica subsp. enterica serovar typhimurium
Salmonella typhimurium [4] = test: Genotoxicity in Salmonella typhimurium TA1535 assessed as number of revertant colonies per plate at 185 ug/plate after 20 mins in absence of S9 fraction by Ames test (reference value: 15); assay type: toxicity, organism-based; conditions: salmonella enterica subsp. enterica serovar typhimurium
Salmonella typhimurium [5] = test: Genotoxicity in Salmonella typhimurium TA1535 assessed as number of revertant colonies per plate at 1667 ug/plate after 20 mins in absence of S9 fraction by Ames test (reference value: 15); assay type: toxicity, organism-based; conditions: salmonella enterica subsp. enterica serovar typhimurium
Escherichia coli [6] = test: Genotoxicity in Escherichia coli WP2uvrA assessed as number of revertant colonies per plate at 185 ug/plate after 20 mins in absence of S9 fraction by Ames test (reference value: 24); assay type: toxicity; conditions: s9, 20 min
Escherichia coli [7] = test: Genotoxicity in Escherichia coli WP2uvrA assessed as number of revertant colonies per plate at 5000 ug/plate after 20 mins in absence of S9 fraction by Ames test (reference value: 24); assay type: toxicity; conditions: s9, 20 min
Salmonella typhimurium [8] = test: Genotoxicity in Salmonella typhimurium TA1537 assessed as number of revertant colonies per plate at 61.7 ug/plate after 20 mins in absence of S9 fraction by Ames test (reference value: 9); assay type: toxicity, organism-based; conditions: salmonella enterica subsp. enterica serovar typhimurium
Salmonella typhimurium [9] = test: Genotoxicity in Salmonella typhimurium TA1537 assessed as number of revertant colonies per plate at 556 ug/plate after 20 mins in absence of S9 fraction by Ames test (reference value: 9); assay type: toxicity, organism-based; conditions: salmonella enterica subsp. enterica serovar typhimurium
Salmonella typhimurium [10] = test: Genotoxicity in Salmonella typhimurium TA100 assessed as number of revertant colonies per plate at 20.6 ug/plate after 20 mins in presence of S9 fraction by Ames test (reference value: 142); assay type: toxicity, organism-based; conditions: salmonella enterica subsp. enterica serovar typhimurium
Salmonella typhimurium [11] = test: Genotoxicity in Salmonella typhimurium TA100 assessed as number of revertant colonies per plate at 185 ug/plate after 20 mins in presence of S9 fraction by Ames test (reference value: 142); assay type: toxicity, organism-based; conditions: salmonella enterica subsp. enterica serovar typhimurium
Salmonella typhimurium [12] = test: Genotoxicity in Salmonella typhimurium TA1535 assessed as number of revertant colonies per plate at 61.7 ug/plate after 20 mins in presence of S9 fraction by Ames test (reference value: 13); assay type: toxicity, organism-based; conditions: salmonella enterica subsp. enterica serovar typhimurium
Salmonella typhimurium [13] = test: Genotoxicity in Salmonella typhimurium TA1535 assessed as number of revertant colonies per plate at 185 ug/plate after 20 mins in presence of S9 fraction by Ames test (reference value: 13); assay type: toxicity, organism-based; conditions: salmonella enterica subsp. enterica serovar typhimurium
Escherichia coli [14] = test: Genotoxicity in Escherichia coli WP2uvrA assessed as number of revertant colonies per plate at 20.6 ug/plate after 20 mins in presence of S9 fraction by Ames test (reference value: 26); assay type: toxicity; conditions: s9, 20 min
Salmonella typhimurium [15] = test: Genotoxicity in Salmonella typhimurium TA98 assessed as number of revertant colonies per plate at 20.6 ug/plate after 20 mins in presence of S9 fraction by Ames test (reference value: 26); assay type: toxicity, organism-based; conditions: salmonella enterica subsp. enterica serovar typhimurium
Salmonella typhimurium [16] = test: Genotoxicity in Salmonella typhimurium TA98 assessed as number of revertant colonies per plate at 185 ug/plate after 20 mins in presence of S9 fraction by Ames test (reference value: 26); assay type: toxicity, organism-based; conditions: salmonella enterica subsp. enterica serovar typhimurium
Salmonella typhimurium [17] = test: Genotoxicity in Salmonella typhimurium TA1537 assessed as number of revertant colonies per plate at 556 ug/plate after 20 mins in presence of S9 fraction by Ames test (reference value: 15); assay type: toxicity, organism-based; conditions: salmonella enterica subsp. enterica serovar typhimurium
[18] = Cytotoxicity against CHL cells assessed as growth rate at 5.41 ug/ml preincubated for 6 hrs followed by 18 hrs incubation in fresh medium in absence of S9 fraction by MTT assay relative to control; assay type: toxicity, cell-based, Cricetulus griseus; conditions: chinese hamster, read-out: Activity
[19] = Cytotoxicity against CHL cells assessed as growth rate at 33.8 ug/ml preincubated for 6 hrs followed by 18 hrs incubation in fresh medium in absence of S9 fraction by MTT assay relative to control; assay type: toxicity, cell-based, Cricetulus griseus; conditions: chinese hamster, read-out: Activity
[20] = Cytotoxicity against CHL cells assessed as growth rate at 3300 ug/ml preincubated for 6 hrs followed by 18 hrs incubation in fresh medium in absence of S9 fraction by MTT assay relative to control; assay type: toxicity, cell-based, Cricetulus griseus; conditions: chinese hamster, read-out: Activity
[21] = Cytotoxicity against CHL cells assessed as growth rate at 2.16 ug/ml preincubated for 6 hrs followed by 18 hrs incubation in fresh medium in presence of S9 fraction by MTT assay relative to control; assay type: toxicity, cell-based, Cricetulus griseus; conditions: chinese hamster, read-out: Activity
[22] = Cytotoxicity against CHL cells assessed as growth rate at 528 ug/ml after 24 hrs in absence of S9 fraction by MTT assay relative to control; assay type: toxicity, cell-based, Cricetulus griseus; conditions: chinese hamster, read-out: Activity
[23] = Cytotoxicity against CHL cells assessed as chromatid gap at 825 ug/ml preincubated for 6 hrs followed by 18 hrs incubation in fresh medium in presence of S9 fraction by Giemsa-staining-based microscopic analysis; assay type: toxicity, cell-based, Cricetulus griseus; conditions: chinese hamster
[24] = Cytotoxicity against CHL cells assessed as chromatid gap at 1650 ug/ml preincubated for 6 hrs followed by 18 hrs incubation in fresh medium in presence of S9 fraction by Giemsa-staining-based microscopic analysis; assay type: toxicity, cell-based, Cricetulus griseus; conditions: chinese hamster
[25] = Cytotoxicity against CHL cells assessed as chromatid gap at 1650 ug/ml after 24 hrs by Giemsa-staining-based microscopic analysis; assay type: toxicity, cell-based, Cricetulus griseus; conditions: chinese hamster
[26] = test system: Glutathione hydrolase 1 proenzyme (Homo sapiens), P19440 [K562S]; test: Inhibition of human GGT K562S mutant expressed in baculovirus infected High Five cells assessed as residual activity up to 1 mM using gamma-Glu-PNA as substrate after 5 mins by spectrophotometric method relative to control; conditions: BTI-TN-5B1-4
Outline: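 Soluble N-terminal-truncated (Δ1–27) GGT was secreted by baculovirus-infected High Five cells (4 d, 27 °C) and purified from the medium on Con A and Q Sepharose. Activity was measured in 100 mM Tris-HCl pH 8.0 with 1 mM γ-Glu-PNA and 20 mM Gly-Gly at 37 °C, reading p-nitroaniline release continuously at 410 nm.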

[27] = Hydrolytic stability of compound in D2O at pH >8.5 by 31P NMR spectroscopy; assay type: physicochemical
[28] = Cytotoxicity against CHL cells assessed as number of cells with numerical aberrations at 825 ug/ml preincubated for 6 hrs followed by 18 hrs incubation in fresh medium in presence of S9 fraction by Giemsa-staining-based microscopic analysis relative to control; assay type: toxicity, cell-based, Cricetulus griseus; conditions: chinese hamster
[29] = Cytotoxicity against CHL cells assessed as number of cells with numerical aberrations at 3300 ug/ml preincubated for 6 hrs followed by 18 hrs incubation in fresh medium in presence of S9 fraction by Giemsa staining-based microscopic analysis relative to control; assay type: toxicity, cell-based, Cricetulus griseus; conditions: chinese hamster
[30] = Cytotoxicity against CHL cells assessed as number of cells with numerical aberrations at 825 ug/ml after 24 hrs by Giemsa staining-based microscopic analysis relative to control; assay type: toxicity, cell-based, Cricetulus griseus; conditions: chinese hamster
[31] = Cytotoxicity against CHL cells assessed as number of cells with numerical aberrations at 1650 ug/ml after 24 hrs by Giemsa staining-based microscopic analysis relative to control; assay type: toxicity, cell-based, Cricetulus griseus; conditions: chinese hamster

Sequence of Glutathione hydrolase 1 proenzyme (Homo sapiens), P19440 [K562S] (P19440 whole entry K562S, the tested form may be a part): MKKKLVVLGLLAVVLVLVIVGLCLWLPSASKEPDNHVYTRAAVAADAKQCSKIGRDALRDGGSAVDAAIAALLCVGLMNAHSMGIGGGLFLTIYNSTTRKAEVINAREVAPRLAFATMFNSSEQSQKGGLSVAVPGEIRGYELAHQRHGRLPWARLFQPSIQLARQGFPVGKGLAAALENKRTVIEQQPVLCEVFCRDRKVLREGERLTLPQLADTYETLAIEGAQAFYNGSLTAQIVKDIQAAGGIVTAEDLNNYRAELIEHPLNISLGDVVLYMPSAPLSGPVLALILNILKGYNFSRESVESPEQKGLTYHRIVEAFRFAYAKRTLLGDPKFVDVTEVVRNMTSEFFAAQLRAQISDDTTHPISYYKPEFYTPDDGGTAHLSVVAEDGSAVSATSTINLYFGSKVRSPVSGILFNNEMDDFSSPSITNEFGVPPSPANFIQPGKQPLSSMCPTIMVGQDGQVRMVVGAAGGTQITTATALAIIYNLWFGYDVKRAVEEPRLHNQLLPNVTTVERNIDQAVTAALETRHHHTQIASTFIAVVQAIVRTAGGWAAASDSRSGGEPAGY

Work on `COP(=O)(CCC(N)C(=O)O)Oc1cccc(CC(=O)O)c1` (stereo unspecified) yielded an Activity (Salmonella typhimurium [1]) of 120, an Activity (Salmonella typhimurium [2]) of 118 and an Activity (Salmonella typhimurium [3]) of 123. For the same molecule, the Activity (Salmonella typhimurium [4]) was 12, the Activity (Salmonella typhimurium [5]) was 11 and the Activity (Escherichia coli [6]) was 23. The Activity (Escherichia coli [7]) was 29, the Activity (Salmonella typhimurium [8]) was 12 and the Activity (Salmonella typhimurium [9]) was 11. The Activity (Salmonella typhimurium [10]) was 139, the Activity (Salmonella typhimurium [11]) was 147 and the Activity (Salmonella typhimurium [12]) was 9. It also gave an Activity (Salmonella typhimurium [13]) of 13, an Activity (Escherichia coli [14]) of 30 and an Activity (Salmonella typhimurium [15]) of 29. For the same molecule, the Activity (Salmonella typhimurium [16]) was 34, the Activity (Salmonella typhimurium [17]) was 16 and the viability at 18 h, 5.41 ug/ml [18] was 103%. It also gave a viability at 18 h, 33.8 ug/ml [19] of 103%, a viability at 18 h, 3300 ug/ml [20] of 97.1% and a viability at 18 h, 2.16 ug/ml [21] of 101%. It also gave a viability at 24 h, 528 ug/ml [22] of 96%, an Activity [23] of 0% and an Activity [24] of 1%. For the same molecule, the Activity [25] was 1%, the Activity [26] was over 80% and the Stability [27] was “Unstable”. For the same molecule, the Activity [28] was 1%, the Activity [29] was 1% and the Activity [30] was 0%. The Activity [31] was 0%.
